{"data": "Published values collected from several papers", "target": "Serine/threonine-protein kinase PAK 5 (PAK5, Homo sapiens, UniProt Q9P286)", "note": "Lines come from different studies, so protocols differ."}
{"Structure (SMILES)": "CS(=O)(=O)CCNCc1ccc(-c2ccc3ncnc(Nc4ccc(OCc5cccc(F)c5)c(Cl)c4)c3c2)o1", "test": "cell-free assay", "setting": "0.5 µM", "quantity": "remaining signal", "value": "98.5%"}
{"Structure (SMILES)": "CC(C)(C)c1nc(-c2cccc(NS(=O)(=O)c3c(F)cccc3F)c2F)c(-c2ccnc(N)n2)s1", "test": "enzyme activity, inhibitor, radiometric", "setting": "1 µM", "quantity": "remaining activity", "value": "78%"}
{"Structure (SMILES)": "COc1ccc2cc(OCC3(C(=O)O)CN(C(=O)c4ccc(F)cc4)C3)ccc2c1", "test": "cell-free assay, competition with immobilised ligand", "setting": "1 µM", "quantity": "remaining binding", "value": "100%"}
{"Structure (SMILES)": "CCCOc1ccc(OC)c(F)c1C(=O)c1ccc(C(=O)N[C@@H]2CNC[C@H]2NC(=O)c2ccc3[nH]ncc3c2)cc1", "test": "enzyme activity, inhibitor", "setting": "10 µM", "quantity": "remaining activity", "value": "85%"}
{"Structure (SMILES)": "C[C@@H]1CN(c2cc(-c3nn(C)c4ccc(OC5(C)CC5)cc34)ncn2)C[C@H](C)O1", "test": "cell-free assay, competition with immobilised ligand", "setting": "1 µM", "quantity": "remaining binding", "value": "84%"}
{"Structure (SMILES)": "O=C(Nc1cnn(-c2csc(C(=O)NC3COC3)c2)c1)Nc1c(F)cccc1Cl", "test": "enzyme activity, inhibitor", "setting": "5 µM", "quantity": "remaining activity", "value": "92.9%"}
{"Structure (SMILES)": "CN1CCN(c2cnc3c(C4CCN(C(=O)c5ccc(OC(F)(F)F)cc5N)CC4)ncnc3c2)CC1", "test": "cell-free assay, competition with immobilised ligand", "setting": "1 µM", "quantity": "remaining binding", "value": "100%"}
{"Structure (SMILES)": "O=C1NC(=O)c2cc(Nc3ccc(F)cc3)c(Nc3ccc(F)cc3)cc21", "test": "cell-free assay", "setting": "0.5 µM", "quantity": "remaining signal", "value": "96.4%"}
{"Structure (SMILES)": "Cc1nccc(COC(=O)N2C[C@@H]3[C@@H](CNC(=O)c4ccc5[nH]nnc5c4)[C@@H]3C2)n1", "test": "cell-free assay, competition with immobilised ligand", "setting": "1 µM", "quantity": "remaining binding", "value": "92%"}
{"Structure (SMILES)": "CN1CC(Oc2cnc(C#N)cc2-c2ccn3nc(NC(=O)C4CC4)cc3c2)C1", "test": "enzyme activity, inhibitor", "setting": "1 µM", "quantity": "inhibition", "value": "3%"}
{"Structure (SMILES)": "O=C(Nc1cnn(-c2csc(C(=O)NC3COC3)c2)c1)Nc1ccccc1Cl", "test": "enzyme activity, inhibitor", "setting": "5 µM", "quantity": "remaining activity", "value": "92.1%"}
{"Structure (SMILES)": "Cn1nc(C(=O)NCc2ccc(C(=O)O)cc2)cc1-c1ccc2[nH]ccc2c1", "test": "cell-free assay, competition with immobilised ligand", "setting": "0.1 µM", "quantity": "remaining binding", "value": "62%"}
{"Structure (SMILES)": "Oc1cccc(-c2nc(N3CCOCC3)c3oc4ncccc4c3n2)c1", "test": "enzyme activity, inhibitor", "setting": "10 µM", "quantity": "remaining activity", "value": "112%"}
{"Structure (SMILES)": "Cc1ccc(Nc2nccc(N(C)c3ccc4c(C)n(C)nc4c3)n2)cc1S(N)(=O)=O", "test": "cell-free assay, inhibitor", "setting": "0.5 µM", "quantity": "remaining signal", "value": "95.4%"}
{"Structure (SMILES)": "CNC(=O)c1cc(Oc2ccc(NC(=O)Nc3ccc(Cl)c(C(F)(F)F)c3)cc2)ccn1", "test": "enzyme activity, inhibitor", "setting": "0.3 µM", "quantity": "inhibition", "value": "-18%"}
{"Structure (SMILES)": "CN(C)C(=O)Cn1cc(-c2nc(C3(c4ccc(-c5cnc(N)nc5)cc4)CC3)no2)cn1", "test": "cell-free assay, competition with immobilised ligand", "setting": "1 µM", "quantity": "remaining binding", "value": "88%"}
{"Structure (SMILES)": "C[C@H]1CCN(c2nccc(-c3cnn4ncccc34)n2)C1", "test": "binding", "setting": "1 µM", "quantity": "remaining binding", "value": "100%"}
{"Structure (SMILES)": "FC(F)(F)Oc1cccc(-c2cnc3ccc(-c4ccncc4)nn23)c1", "test": "enzyme activity, inhibitor, radiometric", "setting": "5 µM", "quantity": "activity vs control", "value": "62%"}
{"Structure (SMILES)": "COc1cc(/C=C/C(=O)CC(=O)/C=C/c2ccc(O)c(OC)c2)ccc1O", "test": "enzyme activity, inhibitor", "setting": "1 µM", "quantity": "activity vs control", "value": "108%"}
{"Structure (SMILES)": "FC(F)c1nc2ccccc2n1-c1nc(N2CCOCC2)nc(N2CCOCC2)n1", "test": "enzyme activity, inhibitor", "setting": "10 µM", "quantity": "remaining activity", "value": "84%"}
{"Structure (SMILES)": "COc1cc(Cl)c(C(=O)N[C@@H](CN[C@H]2CC[C@@H](N)CC2)Cc2ccc(C#N)cc2)cc1-c1ccc(CN[C@H](C)c2ccc(C)cc2)o1", "test": "enzyme activity, inhibitor", "setting": "1 µM", "quantity": "remaining activity", "value": "103%"}
{"Structure (SMILES)": "Nc1nc(NC2CCCCC2)sc1C(=O)c1ccccc1", "test": "enzyme activity, inhibitor", "setting": "10 µM", "quantity": "remaining activity", "value": "103%"}
{"Structure (SMILES)": "Cc1cnc(NC2CCOCC2)nc1-n1cnc(C(=O)NC(CN)c2cc(F)cc(Cl)c2)c1 (centres unmarked)", "test": "enzyme activity, inhibitor, radiometric", "setting": "1 µM", "quantity": "remaining activity", "value": "83%"}
{"Structure (SMILES)": "CCOc1cc(-c2nncn2C)ccc1Nc1ncc2cc(C)nc(NCC(C)(C)C)c2n1", "test": "enzyme activity, inhibitor, FRET", "setting": "1 µM", "quantity": "inhibition", "value": "< 15%"}
{"Structure (SMILES)": "Cc1noc([C@H]2C[C@@H](c3ccc(C(F)(F)F)cc3)CN(C(=O)N3CCS(=O)(=O)C3)C2)n1", "test": "cell-free assay, competition with immobilised ligand", "setting": "1 µM", "quantity": "remaining binding", "value": "100%"}
{"Structure (SMILES)": "CCN(CC)CCNC(=O)c1c(C)[nH]c(/C=C2\\C(=O)Nc3ccc(F)cc32)c1C", "test": "enzyme activity, inhibitor", "setting": "0.3 µM", "quantity": "inhibition", "value": "-4%"}
{"Structure (SMILES)": "COc1cc2ncnc(Nc3ccc(Oc4ccccc4)c(C)c3C)c2cc1OC", "test": "enzyme activity, inhibitor", "setting": "1 µM", "quantity": "inhibition", "value": "3%"}
{"Structure (SMILES)": "O=C1NC(c2ccccn2)Sc2ccccc21 (centres unmarked)", "test": "cell-free assay, competition with immobilised ligand", "setting": "1 µM", "quantity": "remaining binding", "value": "94%"}
{"Structure (SMILES)": "CCN(CC)c1ccc(C2=NNC(=O)CC2C)cc1[N+](=O)[O-] (centres unmarked)", "test": "enzyme activity, inhibitor", "setting": "10 µM", "quantity": "remaining activity", "value": "5%"}
